Columns and labels:
[1] = biological target: T1, Dihydrofolate reductase (Gallus gallus) (UniProt P00378)
T1 sequence (whole entry): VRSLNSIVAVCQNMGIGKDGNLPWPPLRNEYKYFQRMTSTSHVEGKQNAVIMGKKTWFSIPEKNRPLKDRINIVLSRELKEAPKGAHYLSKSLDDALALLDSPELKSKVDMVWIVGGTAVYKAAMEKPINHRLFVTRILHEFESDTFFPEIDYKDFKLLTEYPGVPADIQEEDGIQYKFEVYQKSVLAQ

[2] = biological target: T2, Dihydrofolate reductase (Bos taurus) (UniProt P00376)
T2 sequence (whole entry): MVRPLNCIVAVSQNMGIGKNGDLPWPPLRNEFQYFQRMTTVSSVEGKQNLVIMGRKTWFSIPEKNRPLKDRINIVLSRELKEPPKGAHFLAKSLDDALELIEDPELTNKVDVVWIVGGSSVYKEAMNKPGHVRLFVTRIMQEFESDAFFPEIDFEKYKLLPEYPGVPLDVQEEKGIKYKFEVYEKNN

[3] = biological target: T2, Dihydrofolate reductase (Bos taurus); experiment: Inhibitory activity against bovine liver Dihydrofolate reductase at pH 7.2.
Outline: (§1)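 DHFR from chicken liver and from bovine liver, each assayed at pH 7.2 by the group's earlier-reported inhibition procedure. Potency is expressed as an apparent inhibition constant, reported as log(1/Ki app).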

[4] = biological target: T1, Dihydrofolate reductase (Gallus gallus); experiment: Inhibitory activity against chicken Dihydrofolate reductase at pH 7.2.
Outline: as §1

| Log 1/Ki app [1] | Structure (SMILES) | also measured |
| --- | --- | --- |
| 4.72 | Cc1cccc(Cc2cnc(N)nc2N)c1 |  |
| 4.99 | COc1ccc(Cc2cnc(N)nc2N)cc1C(F)(F)F |  |
| 4.79 | Nc1ncc(Cc2ccc(F)cc2)c(N)n1 |  |
| 4.79 | Nc1ncc(Cc2cccc(I)c2)c(N)n1 | Log 1/Ki app [2]: 6.15 |
| 4.71 | Nc1ncc(Cc2ccccc2)c(N)n1 |  |
| 5.17 | CCCCOCc1cccc(Cc2cnc(N)nc2N)c1 |  |
| 4.7 | Nc1ncc(Cc2cccc(F)c2)c(N)n1 |  |
|  | CCCCCCCOc1ccc(Cc2cnc(N)nc2N)cc1 | Log 1/Ki app [3]: 5.45 |
| 5.01 | Nc1ncc(Cc2cccc(Cl)c2)c(N)n1 |  |
| 4.01 | CN(C)c1ccc(Cc2cnc(N)nc2N)cc1 |  |
|  | COCCOc1cccc(Cc2cnc(N)nc2N)c1 | Log 1/Ki app [4]: 4.83; Log 1/Ki app [3]: 5.58 |
|  | Nc1ncc(Cc2cc(O)cc(O)c2)c(N)n1 | Log 1/Ki app [3]: 3.39 |
| 4.37 | Nc1ncc(Cc2ccc([N+](=O)[O-])cc2)c(N)n1 |  |
| 4.46 | COc1ccc(Cc2cnc(N)nc2N)cc1OC | Log 1/Ki app [2]: 5.66 |
| 4.26 | Nc1ncc(Cc2ccc(OC(F)(F)F)cc2)c(N)n1 | Log 1/Ki app [2]: 5.42 |
| 3.64 | COCCOc1c(OC)cc(Cc2cnc(N)nc2N)cc1OC |  |
| 4.26 | CC(=O)Nc1ccc(Cc2cnc(N)nc2N)cc1 |  |

Source: ChEMBL document CHEMBL1122156, “A comparison of the inhibitory action of 5-(substituted-benzyl)-2,4-diaminopyrimidines on dihydrofolate reductase from chicken liver with that from bovine liver” (J Med Chem, 1982)
